Test results: ChEMBL document CHEMBL1126276, “Synthesis and antimalarial properties of 1-imino derivatives of 7-chloro-3-substituted-3,4-dihydro-1,9(2H,10H)-acridinediones and related structures” (J Med Chem, 1992)

How the values were obtained:
Plasmodium berghei [1] = test: Antimalarial activity in Plasmodium berghei infected mice (Mus musculus) after 10 mg/kg subcutaneous dose; format: functional
Method in brief: (§1)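 Normal drug-sensitive P. berghei strain in mice. Compound dissolved or suspended in sesame or peanut oil, given parenterally as a single subcutaneous dose 72 h postinfection.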

Plasmodium berghei [2] = test: (§2) Antimalarial activity in Plasmodium berghei infected mice (Mus musculus) after 20 mg/kg subcutaneous dose; format: functional; method in brief: as §1
Plasmodium berghei [3] = test: (§3) Antimalarial activity in Plasmodium berghei infected mice (Mus musculus) after 40 mg/kg subcutaneous dose; format: functional; method in brief: as §1
Plasmodium berghei [4] = test: Antimalarial activity in Plasmodium berghei infected mice (Mus musculus) after subcutaneous 320 mg/kg dose; format: functional; method in brief: as §1
Plasmodium berghei [5] = test: as §2; format: functional; remark: listed apart in the source
Method in brief: (§4)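 […] in mice infected with a normal drug-sensitive P. berghei strain. Compound dissolved or suspended in sesame or peanut oil, given as a single subcutaneous dose 72 h postinfection.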

Plasmodium berghei [6] = test: Antimalarial activity in Plasmodium berghei infected mice (Mus musculus) after subcutaneous 640 mg/kg dose; format: functional; method in brief: as §1
Plasmodium berghei [7] = test: (§5) Antimalarial activity in Plasmodium berghei infected mice (Mus musculus) after 80 mg/kg subcutaneous dose; format: functional; method in brief: as §1
Plasmodium berghei [8] = test: Antimalarial activity in Plasmodium berghei infected mice (Mus musculus) after subcutaneous 160 mg/kg dose; format: functional; method in brief: as §1
Plasmodium berghei [9] = test: as §3; format: functional; method in brief: as §4; remark: listed apart in the source
Plasmodium berghei [10] = test: as §5; format: functional; method in brief: as §4; remark: listed apart in the source
Plasmodium berghei [11] = test: Antimalarial activity was measured against mice (Mus musculus) infected with Plasmodium berghei by subcutaneous administration of 320 mg/kg dose; format: organism-based; set-up: dose 320 mg/kg, route subcutaneous; conditions: in vivo, sc; method in brief: as §4
Plasmodium berghei [12] = test: Antimalarial activity was measured against mice (Mus musculus) infected with Plasmodium berghei by subcutaneous administration of 160 mg/kg dose; format: organism-based; set-up: dose 160 mg/kg, route subcutaneous; conditions: in vivo, sc; method in brief: as §4
Plasmodium berghei [13] = test: Antimalarial activity was measured against mice (Mus musculus) infected with Plasmodium berghei by subcutaneous administration of 40 mg/kg dose; format: organism-based; set-up: dose 40 mg/kg, route subcutaneous; conditions: in vivo, sc; method in brief: as §4
Plasmodium berghei [14] = test: Antimalarial activity was measured against mice (Mus musculus) infected with Plasmodium berghei by subcutaneous administration of 80 mg/kg dose; format: organism-based; set-up: dose 80 mg/kg, route subcutaneous; conditions: in vivo, sc; method in brief: as §4
Plasmodium berghei [15] = test: Antimalarial activity was measured against mice (Mus musculus) infected with Plasmodium berghei by subcutaneous administration of 640 mg/kg dose; format: organism-based; set-up: dose 640 mg/kg, route subcutaneous; conditions: in vivo, sc; method in brief: as §4
Plasmodium berghei [16] = test: Antimalarial activity Plasmodium berghei infected mice (Mus musculus) after 640 mg/kg subcutaneous dose; format: functional; method in brief: as §4
Plasmodium berghei [17] = test: Antimalarial activity in Plasmodium berghei infected mice (Mus musculus) after 160 mg/kg subcutaneous dose; format: functional; method in brief: as §4
Plasmodium berghei [18] = test: Antimalarial activity was measured against mice (Mus musculus) infected with Plasmodium berghei by subcutaneous administration of 20 mg/kg dose; format: organism-based; set-up: dose 20 mg/kg, route subcutaneous; conditions: in vivo, sc; method in brief: as §4
Plasmodium berghei [19] = test: Antimalarial activity in Plasmodium berghei infected mice (Mus musculus) after 320 mg/kg subcutaneous dose; format: functional; method in brief: as §4

SMILES	No. of cured mice (Plasmodium berghei [1])	No. of cured mice (Plasmodium berghei [2])	No. of cured mice (Plasmodium berghei [3])	No. of cured mice (Plasmodium berghei [4])	Delta mean survival time (Plasmodium berghei [5])	No. of cured mice (Plasmodium berghei [6])	No. of cured mice (Plasmodium berghei [7])	No. of cured mice (Plasmodium berghei [8])	Delta mean survival time (Plasmodium berghei [9])	Delta mean survival time (Plasmodium berghei [10])	No. of toxic deaths (Plasmodium berghei [11])	No. of toxic deaths (Plasmodium berghei [12])	No. of toxic deaths (Plasmodium berghei [13])	No. of toxic deaths (Plasmodium berghei [14])	No. of toxic deaths (Plasmodium berghei [15])	Delta mean survival time (Plasmodium berghei [16])	Delta mean survival time (Plasmodium berghei [17])	No. of toxic deaths (Plasmodium berghei [18])	Delta mean survival time (Plasmodium berghei [19])
OCCN(CCO)CCC/N=C1\CC(c2ccc(Cl)cc2Cl)Cc2nc3ccc(Cl)cc3c(O)c21 (stereo not drawn)	1	4	4	5	10.9	5	5	5	10.9										
CN(C)CCC/N=C1\CC(c2ccc(C(F)(F)F)cc2)Cc2nc3cc(Cl)ccc3c(O)c21 (stereo not drawn)					2.1				5.4	6.4	5	5	3	3	5				
CCN(CC)CC/N=C1\CC(c2ccc(C(F)(F)F)cc2)Cc2c1c(=O)c1cc(Cl)ccc1n2O (stereo not drawn)		1	2	4	10.5	3	5	4	10.8		1	1			2				
C=CCNCC/N=C1\CC(c2ccc(C(F)(F)F)cc2)Cc2c1c(=O)c1cc(Cl)ccc1n2O (stereo not drawn)			2		7.8		1	5	8.4		5			3	5				
Oc1c2c(nc3ccc(Cl)cc13)CC(c1ccc(Cl)cc1Cl)C/C2=N\CCCN1CCCC1 (stereo not drawn)	1	4	5	5	22.9	5	5	5											
CCCCNC(CC)C/N=C1\CC(c2ccc(Cl)cc2Cl)Cc2nc3ccc(Cl)cc3c(O)c21 (stereo not drawn)	4	5	5	5		5	5	5											
O=c1c2c(n(O)c3ccc(Cl)cc13)CC(c1cccc(C(F)(F)F)c1)C/C2=N\CCCCCN1CCCC1 (stereo not drawn)									0.6			5	4		5				
CCN(CC)CCCC(C)/N=C1\CC(c2ccc(C(F)(F)F)cc2)Cc2nc3ccc(Cl)cc3c(O)c21 (stereo not drawn)		3	5	3	10.8	2	4	5			2			1		3.3			
CN(C)CCC/N=C1\CC2(CCCCC2)Cc2c1c(=O)c1cc(Cl)ccc1n2O												5	5		5				
CCN(CC)CCC/N=C1\CC(c2ccc(C(F)(F)F)cc2)Cc2c1c(=O)c1cc(Cl)ccc1n2O (stereo not drawn)		2	3	2	10.1		2	2	16.8		3	3		3	5				
CN(C)CCC/N=C1\CC(c2ccccc2Cl)Cc2c1c(=O)c1cc(Cl)ccc1n2O (stereo not drawn)									3			1	2		5		4		
CN(C)CCC/N=C1\CC(c2ccc(C(F)(F)F)cc2)Cc2nc3ccccc3c(O)c21 (stereo not drawn)					5.3							5	5		5			1	
CCN(CC)CCCC/N=C1\CC(c2ccc(Cl)cc2Cl)Cc2nc3ccc(Cl)cc3c(O)c21 (stereo not drawn)	2	5	5	5		5	5	5											
O=c1c2c(n(O)c3ccc(Cl)cc13)CC(c1cccc(C(F)(F)F)c1)C/C2=N\CCCCN1CCCC1 (stereo not drawn)									4.6	3.7	4	5	3		5				0.5
O=C1CC(c2ccc(Cl)cc2Cl)Cc2nc3c(Cl)cccc3c(O)c21 (stereo not drawn)					0.3				1.3	5.3	2	2	1	1	4	2	1.3	1	4
O=C1CC(c2ccc(C(F)(F)F)cc2)Cc2c1c(=O)c1cc(Cl)c(F)cc1n2O (stereo not drawn)					9						5	5	5	5	5				
CN(C)CCC/N=C1\CC(c2ccc(Cl)cc2Cl)Cc2nc3c(Cl)cccc3c(O)c21 (stereo not drawn)					0				0.5		5	5	1	4	5				
COc1ccccc1C1C/C(=N\CCCN(C)C)c2c(n(O)c3ccc(Cl)cc3c2=O)C1 (stereo not drawn)									0.3			5	1		5				
CCN(CC)CC/N=C1\CC(c2ccc(Cl)cc2Cl)Cc2nc3ccc(Cl)cc3c(O)c21 (stereo not drawn)	5	5	5	5		5	5	5											
CCCC/N=C1\CC(c2ccc(Cl)c(Cl)c2)Cc2nc3ccc(Cl)cc3c(O)c21 (stereo not drawn)										1.5		5	4	3	1	2.5		5	1.2
CCn1c2c(c(=O)c3cc(Cl)ccc31)C(=O)CC(c1ccc(C(F)(F)F)cc1)C2 (stereo not drawn)									0			2	2		1	0	0		
